The results in this text go back to ChEMBL document CHEMBL6127097, “Structure-Guided Discovery of cis-Hexahydro-pyrido-oxazinones as Reversible, Drug-like Monoacylglycerol Lipase Inhibitors” (J Med Chem, 2024).

Data set [1] has as its target T1, Monoglyceride lipase (Rattus norvegicus) (UniProt Q8R431).
T1 sequence (whole entry): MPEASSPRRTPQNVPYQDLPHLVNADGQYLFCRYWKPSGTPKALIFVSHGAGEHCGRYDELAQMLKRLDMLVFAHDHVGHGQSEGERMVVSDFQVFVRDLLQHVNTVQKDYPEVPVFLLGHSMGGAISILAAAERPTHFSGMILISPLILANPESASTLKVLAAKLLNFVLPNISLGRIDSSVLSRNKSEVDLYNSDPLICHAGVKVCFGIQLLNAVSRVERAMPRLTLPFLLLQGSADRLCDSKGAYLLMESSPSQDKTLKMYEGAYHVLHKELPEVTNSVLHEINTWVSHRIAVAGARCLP
Description: Binding affinity to rat MAGL assessed as dissociation rate constant by SPR analysis. The method, boiled down: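 Human or rat MAGL was immobilized by amine coupling without ethanolamine quenching. Runs were done at 18 °C in 10 mM HEPES, 150 mM NaCl, 0.05% P20, 50 µM EDTA, pH 7.4, with 1% DMSO. Single-cycle kinetics used five concentrations, top 1 µM in 2-fold steps, at 30 µL/min, giving kon, koff and Kd.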

In data set [2] the target is T2, Monoacylglycerol lipase ABHD6 (Mus musculus) (UniProt Q8R2Y0).
T2 sequence (whole entry): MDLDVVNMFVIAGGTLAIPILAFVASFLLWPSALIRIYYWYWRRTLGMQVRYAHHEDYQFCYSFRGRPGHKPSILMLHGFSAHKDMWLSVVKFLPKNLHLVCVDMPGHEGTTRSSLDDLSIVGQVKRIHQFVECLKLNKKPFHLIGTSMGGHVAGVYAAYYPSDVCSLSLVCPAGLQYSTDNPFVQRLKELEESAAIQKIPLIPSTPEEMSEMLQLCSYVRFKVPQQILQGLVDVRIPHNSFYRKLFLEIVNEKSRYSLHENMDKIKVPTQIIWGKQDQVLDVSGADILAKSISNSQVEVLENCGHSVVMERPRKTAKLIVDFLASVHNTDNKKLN
Description: Inhibition of ABHD6 in mouse brain lysates at 10 uM by ABPP assay. The data set is classed as subcellular. In outline: (§1)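 Gel-based activity-based protein profiling of hydrolases, with the inhibitor at 10 µM.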

Data set [3] addresses T3, Lysophosphatidylserine lipase ABHD12 (Mus musculus) (UniProt Q99LR1).
T3 sequence (whole entry): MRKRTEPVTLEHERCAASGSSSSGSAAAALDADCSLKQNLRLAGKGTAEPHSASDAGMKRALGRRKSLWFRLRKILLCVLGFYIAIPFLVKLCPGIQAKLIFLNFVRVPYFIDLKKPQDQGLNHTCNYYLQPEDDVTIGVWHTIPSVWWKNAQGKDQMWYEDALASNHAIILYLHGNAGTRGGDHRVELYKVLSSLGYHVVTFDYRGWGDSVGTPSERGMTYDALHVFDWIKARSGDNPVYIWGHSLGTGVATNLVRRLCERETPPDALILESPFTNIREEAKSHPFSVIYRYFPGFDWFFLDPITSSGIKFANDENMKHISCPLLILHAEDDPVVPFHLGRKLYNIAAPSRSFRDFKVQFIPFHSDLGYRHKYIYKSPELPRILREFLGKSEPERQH
In words: Inhibition of ABHD12 in mouse brain lysates at 10 uM by ABPP assay. The data set is classed as subcellular. In outline:
as §1

For the next data set, the system named is LLC-PK1. In words: Substrate activity at human P-gp expressed in LLC-PK1 cells assessed as efflux ratio incubated for 3 hrs. The data set is classed as cell-based. In outline: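 LLC-PK1 porcine kidney cells transfected with human or mouse P-gp, grown as polarized monolayers on filter plates. Compound is dosed apically or basolaterally and transport followed 3 h at 37 °C. Efflux ratio comes from unidirectional Papp; 1 µM zosuquidar defines permeability without P-gp.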

The test system of data set [4] is Mus musculus. In words: Upregulation of brain 2-AG level in mouse at 30 mg/kg, ip measured after 2 hrs. The data set is classed as functional, organism-based. In outline: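 Mice dosed i.p. in NaCl/DMSO/TW80 (80/10/10): 3, 10 or 30 mg/kg with sacrifice at 4 h, or 30 mg/kg over a 24 h time course. Brain extract 2-AG and AA were measured by LC/MS.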
Data set [5] concerns Mus musculus. In words: Antiinflammatory activity in LPS-induced CD-1 mouse neuroinflammation model assessed as decrease in brain IL-1beta mRNA expression at 30 mg/kg, ip measured after 6 hrs by qRT-PCR analysis. The data set is classed as functional, organism-based. The method, boiled down:
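CD-1 mice received NaCl + vehicle, LPS (5 mg/kg) + vehicle, or LPS + inhibitor at 30 mg/kg i.p. The vehicle was NaCl/DMSO/Tween 80, 80/10/10. Mice were killed 6 h after compound dosing. LCN2 and IL1b mRNA in cortical brain lysates were quantified by droplet digital qRT-PCR.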
A general note: Real-time PCR tracks product formation cycle by cycle.

Data set [6] concerns the target Fatty acid amide hydrolase (Mus musculus) (UniProt O08914). In words: Inhibition of FAAH in mouse brain lysates at 10 uM by ABPP assay.
The nature of data set [7]: Clearance in rat microsomes. The data set is classed as ADME, Microsome.
Data set [8] can be described thus: Clearance in rat hepatocytes assessed per 10 million cells. The data set is classed as ADME, cell-based, Hepatocyte.
Data set [9] can be described thus: Clearance in Wistar rat at 1 mg/kg, iv measured upto 24 hrs by LC-MS/MS analysis. Conditions: in vivo. The data set is classed as ADME, organism-based. The method, boiled down: (§2)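 Male Wistar rats (N = 3 per group) received a single dose. The i.v. dose was 1 mg/kg in NMP/0.9% NaCl 30:70. The p.o. dose was 5 mg/kg in NMP/HPMC/diisooctyl sulfosuccinate 10:90. Blood was taken into K2EDTA from 0.083 (i.v.) or 0.25 h to 24 h. Plasma was assayed by LC-MS/MS and analysed non-compartmentally.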

Data set [10] in a line: Cmax in Wistar rat at 5 mg/kg, po measured upto 24 hrs by LC-MS/MS analysis. The data set is classed as ADME, organism-based. Conditions: in vivo. In outline:
as §2

Data set [11] is described as follows: Cmax in Wistar rat at 10 mg/kg, ip measured upto 24 hrs by LC-MS/MS analysis. The data set is classed as ADME, organism-based. Conditions: in vivo.
A short description of data set [12]: AUClast in Wistar rat at 10 mg/kg, ip measured upto 24 hrs by LC-MS/MS analysis. The data set is classed as ADME, organism-based. The settings on record: in vivo.
Data set [13] can be described thus: Ratio of drug concentration in Wistar rat brain to plasma at 10 mg/kg, ip measured upto 7 hrs by LC-MS/MS analysis. The data set is classed as ADME, organism-based. In outline:
(§3)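 Male Wistar rats, single dose. i.v. in NMP/0.9% NaCl 30:70; p.o. and i.p. in NMP/HPMC/diisooctyl sulfosuccinate 10:90; 3 per i.v./p.o. group, 6 i.p. K2EDTA plasma sampled 0.083–7 h, plus 24 h for i.v./p.o.; brain and CSF at 1, 2, 7 h (i.p. only). LC-MS/MS, noncompartmental analysis.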

Data set [14] in a line: Unbound brain to plasma partition coefficient of compound in Wistar rat at 10 mg/kg, ip measured upto 7 hrs by LC-MS/MS analysis. The data set is classed as ADME, organism-based. The settings on record: read-out: K(p,uu,brain). In outline:
as §3

The target of a further data set is CYP2C9 (Homo sapiens, UniProt P11712). In words: Inhibition of CYP2C9 (unknown origin) at 10 uM relative to control. The data set is classed as ADME.
Sequence of CYP2C9 (P11712 whole entry): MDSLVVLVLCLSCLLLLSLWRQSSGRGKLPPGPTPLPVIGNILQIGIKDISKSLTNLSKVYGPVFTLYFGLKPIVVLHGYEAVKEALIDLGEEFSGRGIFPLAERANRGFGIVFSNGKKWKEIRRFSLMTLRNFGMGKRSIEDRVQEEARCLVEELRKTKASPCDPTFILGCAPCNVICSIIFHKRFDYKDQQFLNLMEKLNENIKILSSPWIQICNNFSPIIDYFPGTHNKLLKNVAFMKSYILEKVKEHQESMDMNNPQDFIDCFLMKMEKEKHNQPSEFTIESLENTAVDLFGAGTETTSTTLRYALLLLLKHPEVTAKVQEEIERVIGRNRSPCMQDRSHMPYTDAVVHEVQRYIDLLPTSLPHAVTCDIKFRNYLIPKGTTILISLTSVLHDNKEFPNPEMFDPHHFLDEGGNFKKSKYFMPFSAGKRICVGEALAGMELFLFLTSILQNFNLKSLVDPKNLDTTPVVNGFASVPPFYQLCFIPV
The target in a further data set is CYP2D6 (Homo sapiens, UniProt P10635). Description: Inhibition of CYP2D6 (unknown origin) at 10 uM relative to control. The data set is classed as ADME.
Sequence of CYP2D6 (P10635 whole entry): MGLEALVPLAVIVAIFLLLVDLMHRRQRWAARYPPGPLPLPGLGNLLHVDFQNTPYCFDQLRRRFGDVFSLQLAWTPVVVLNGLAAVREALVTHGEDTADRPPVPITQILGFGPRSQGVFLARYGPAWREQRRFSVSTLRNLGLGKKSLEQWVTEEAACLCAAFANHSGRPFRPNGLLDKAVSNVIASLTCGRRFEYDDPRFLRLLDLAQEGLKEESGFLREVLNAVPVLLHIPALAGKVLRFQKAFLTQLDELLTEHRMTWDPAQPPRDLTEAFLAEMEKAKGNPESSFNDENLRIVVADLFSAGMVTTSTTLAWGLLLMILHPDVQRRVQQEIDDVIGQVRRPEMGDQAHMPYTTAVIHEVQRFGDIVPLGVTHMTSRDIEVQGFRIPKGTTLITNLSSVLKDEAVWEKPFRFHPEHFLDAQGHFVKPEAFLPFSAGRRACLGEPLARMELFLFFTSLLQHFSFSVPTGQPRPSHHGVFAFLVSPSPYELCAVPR
Data set [15] can be described thus: Drug concentration in mouse CSF at 10 mg/kg, ip measured after 4 hrs. The settings on record: read-out: Ct. The data set is classed as ADME, organism-based, Cerebrospinal fluid.
A short description of data set [16]: Drug concentration in mouse CSF at 30 mg/kg, ip measured after 4 hrs. The data set is classed as ADME, organism-based, Cerebrospinal fluid. Conditions: read-out: Ct.

Molecules are shown by their SMILES. Activity calls are given as the source filed them. The calls are words filed in the database; no cut-off is given here.

Sequence of Fatty acid amide hydrolase (Mus musculus) (O08914 whole entry, looked up): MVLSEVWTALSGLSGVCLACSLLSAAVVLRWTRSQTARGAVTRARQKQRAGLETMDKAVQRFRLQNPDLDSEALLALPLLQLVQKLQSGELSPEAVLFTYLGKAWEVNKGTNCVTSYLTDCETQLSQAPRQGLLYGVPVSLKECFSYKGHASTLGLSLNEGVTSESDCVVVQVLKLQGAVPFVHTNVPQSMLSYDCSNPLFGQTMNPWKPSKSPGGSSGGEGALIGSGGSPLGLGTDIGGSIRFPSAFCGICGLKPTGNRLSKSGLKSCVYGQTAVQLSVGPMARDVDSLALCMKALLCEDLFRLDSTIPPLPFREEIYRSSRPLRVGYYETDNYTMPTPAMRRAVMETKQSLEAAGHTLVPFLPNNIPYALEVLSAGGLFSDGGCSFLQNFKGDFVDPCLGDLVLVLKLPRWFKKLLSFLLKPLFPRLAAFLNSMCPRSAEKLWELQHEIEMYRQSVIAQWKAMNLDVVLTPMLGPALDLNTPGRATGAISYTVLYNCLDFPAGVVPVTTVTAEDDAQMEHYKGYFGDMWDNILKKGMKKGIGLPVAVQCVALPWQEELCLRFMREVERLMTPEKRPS

By inhibition is commonly meant the change of the read-out against control, counted positive when it falls. On to `O=C1CO[C@H]2CCN(C(=O)N3CCC(Cc4ccc(C(F)(F)F)cc4)CC3)C[C@H]2N1` [listing 1 of 2 here], for which the K in data set [1] was 16.8 10^-3/s. In addition, the inhibition result in data set [2], in [3] and in [6] was “inactive” throughout. In addition, the Ratio in the data set on LLC-PK1 came to 2.4. Further, the outcome in the data set on Mus musculus [4] and in the data set on Mus musculus [5] was Active.
A word on the microsomal CLint: it is a measure of how fast metabolising enzymes remove a compound, apart from limits set by blood flow. Low readings indicate slow turnover, high ones rapid turnover. A word on the hepatocyte CLint: it is the rate of metabolic loss divided by the concentration. As a reminder, the clearance is a measure of how efficiently the substance is removed, as volume per time. By Cmax is commonly meant the maximum level reached in the sampled fluid or tissue. Broadly, the AUC(0-t) is exposure summed from dosing to a finite time, without extrapolation to infinity. A high value points to high exposure. Broadly, the Kp is tissue or fluid exposure divided by exposure in the circulation. Consider `O=C1CO[C@H]2CCN(C(=O)N3CCC(Cc4ccc(C(F)(F)F)cc4)CC3)C[C@H]2N1` [listing 2 of 2 here], for which the intrinsic clearance (microsomal CLint) in [7] stood at 11 µL/min/mg. The compound also displayed an intrinsic clearance (hepatocyte CLint) in data set [8] of 4 µL/min/10^7 cells. This compound gave a clearance in data set [9] of 4.6 mL/min/kg. Moreover, the Cmax in data set [10] was found to be 1290 ng/mL; in [11], 12200 ng/mL. The compound also displayed an AUC(0-t) at 24 h in data set [12] of 40200 ng·h/mL. Moreover, the Kp at 7 h in [13] came out at 1.1. Also, the Kp uu at 7 h in [14] came out at 0.53. The values for the inhibition at 10 µM against CYP2C9 and at CYP2D6 were 3% and -12%, respectively. Moreover, the concentration at 4 h in data set [15] came to 123 nM; in data set [16], 455 nM.
